Source: ChEMBL document CHEMBL1165978, “Synthesis and evaluation of in vitro anticancer activity of some novel isopentenyladenosine derivatives” (Bioorg Med Chem, 2010)
Activity calls are given as the source filed them. The rule behind the calls is not given here.

Legend:
T-24 [1] = experiment: Antiproliferative activity against quiescent human T24 cells at 10 uM after 72 hrs by MTT assay; type: functional, cell-based
Outline: (§1)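 T24 cells were seeded at 2000/cm², and 16 h later were exposed to starvation medium (D-MEM, 0.1% FBS) or fresh complete medium (10% FBS) and treated with compound, with 0.01% DMSO as control. For the final 1 h the medium held MTT at 0.5 mg/mL. Formazan was then dissolved in DMSO for read-out. Data are mean ± SD of at least 3 experiments in triplicate, Student's t test.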

T-24 [2] = experiment: Antiproliferative activity against proliferating human T24 cells assessed as mild decrease in viable cell count at 10 uM after 72 hrs by trypan blue exclusion assay; type: functional, cell-based
Outline: (§2)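 T24 cells were seeded at 2000/cm² in growth medium and allowed to attach for 16 h. They were then switched to complete medium (D-MEM, 10% FBS, 1 mM L-glutamine, penicillin/streptomycin) or to starvation medium (D-MEM, 0.1% FBS, 48 h, to induce quiescence). After 48 h, compound was added for 72 h, with 0.01% DMSO as control. Cells were trypsinized, stained with trypan blue and counted in a Burker chamber. Data are mean ± SD of at least 3 experiments in triplicate.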

T-24 [3] = experiment: Antiproliferative activity against quiescent human T24 cells assessed as decrease in viable cell count at 10 uM after 72 hrs by trypan blue exclusion assay; type: functional, cell-based; outline: as §2
T-24 [4] = experiment: Cytotoxicity against human T24 cells assessed as mild inhibition of cell colony formation at 10 uM after 24 hrs by crystal violet staining; type: functional, cell-based
T-24 [5] = experiment: Antimetastatic activity in human T24 cells assessed as inhibition of EGF-stimulated cellular migration at 10 uM after 16 hrs by microscopic analysis; type: functional, cell-based
Outline: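 Confluent T24 monolayers in 24-well plates were scratch-wounded, then given EGF (100 ng/mL) plus compound for 16 h, with DMSO (0.01% final) as control. Cells moving into the wound were photographed by microscope. Four fields per sample were counted and expressed as migration relative to control. Data are from at least 3 experiments in triplicate, mean ± SD, Student's t test.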

T-24 [6] = experiment: Cytotoxicity against human T24 cells assessed as inhibition of cell colony formation at 10 uM after 24 hrs by crystal violet staining; type: functional, cell-based
T-24 [7] = experiment: Antiproliferative activity against proliferating human T24 cells at 10 uM after 72 hrs by MTT assay; type: functional, cell-based; outline: as §1
T-24 [8] = experiment: Antiproliferative activity against proliferating human T24 cells at 10 uM after 72 hrs by MTT assay in presence of 10% fetal bovine serum

With `CC(C)=CCNc1nc(N)nc2c1ncn2[C@@H]1O[C@H](CO)[C@@H](O)[C@H]1O` the Activity (T-24 [1]) was “Active”, the inhibition (T-24 [2]) was “Active” and the inhibition (T-24 [3]) was “Active”. For the same compound, the inhibition (T-24 [4]) was “Active” and the inhibition (T-24 [5]) was “inactive”.

With `CC(C)=CCNc1ncnc2c1ncn2[C@@H]1O[C@H](CO)[C@@H](O)[C@@H]1O` the inhibition (T-24 [6]) was “inactive”, the Activity (T-24 [1]) was “inactive” and the Activity (T-24 [7]) was “inactive”.

For `CC(C)=CCNc1ncnc2c1ncn2[C@@H]1O[C@H](CO)[C@@H](O)[C@H]1O` (stereo in doubt; 1a), the inhibition (T-24 [6]) was “inactive”.

With `CC(C)=CC[n+]1cnc2c(ncn2[C@@H]2O[C@H](CO)C[C@H]2O)c1N` the inhibition (T-24 [3]) was “Active”, the inhibition (T-24 [5]) was “inactive” and the Activity (T-24 [8]) was “inactive”.

For `CC(C)=CCNc1ncnc2c1ncn2[C@@H]1O[C@H](CO)[C@@H](O)[C@H]1O` (stereo in doubt), the inhibition (T-24 [6]) was “Active”, the Activity (T-24 [1]) was “Active” and the inhibition (T-24 [5]) was “inactive”.
